pIC50: −log10 of the molar value. Converted amounts (≈) assume the structure as drawn. The source made the active and inactive calls. No cut-off for these calls is given here.

The term pIC50 denotes −log10 of the IC50, conventionally taken in molar units. Low readings indicate a high IC50, high ones a low IC50. Broadly, the solubility is the concentration that dissolves in the medium under given conditions.

The nature of series [1]: Inhibition of NFkappaB-mediated gene transcription in human HeLa cells after 1 hr by Dual-Glo luciferase reporter assay. It is filed as cell-based. (In general: A reporter such as luciferase makes a cellular process visible.)
Series [2] can be described thus: Inhibition of chymotryptic-like activity of human 20S proteasome using Suc-LLVY-AMC as substrate measured every min over 30 mins by fluorescence assay.
Series [3] can be described thus: Solubility of the compound in dextrose-water solution at pH 6.5 after 5 mins. To be noted: buffer, pH 6.5, 5 min. The class given is physicochemical. In a few lines:
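1 mL of 5% dextrose in water is brought to pH 6.5 with 3 μl 2 N HCl. Solid is added in 0.5 mg portions, then 0.1 mg near saturation. Each addition is vortexed 40 s and sonicated 30 s at 37.5°C, then held 5 min at 37.5°C and judged visually.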

In series [4] the test system is THP-1. The series is described as follows: cells. The note with it: Homo sapiens, THP-1, 72 h, read-out: Activity.
For series [5], the system named is THP-1. The series is described as follows: Cytotoxicity against wild type human THP1 cells assessed as cell viability at 0.5 uM after 72 hrs by MTS assay relative to vehicle-treated control. The note with it: THP-1, 72 h, read-out: Activity. On the technique in general: Tetrazolium dyes change colour on reduction, which living cells bring about.
Series [6] is described as follows: Inhibition of 20S proteasome (unknown origin). Further details: species or system Homo sapiens.
Series [7] has as its system THP-1. The series is described as follows: Cytotoxicity against wild type human THP1 cells assessed as cell viability at 10 uM after 72 hrs by MTS assay relative to vehicle-treated control. The class given is functional. To be noted: THP-1, 72 h, read-out: Activity. Put shortly: (§1)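 THP-1 cells in RPMI-1640 with 10% FBS, penicillin/streptomycin, 1 mM sodium pyruvate and 0.2 mM L-glutamine at 37°C, 5% CO2. […] Compound in DMSO, final 10 μM, 0.5% DMSO, 72 h. MTS (CellTiter 96 AQueous One) read at 490 nm, background-subtracted, as % of vehicle.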

In series [8] the test system is THP-1. The series is described as follows: Cytotoxicity against bortezomib-resistant human THP1 cells assessed as cell viability at 10 uM after 72 hrs by MTS assay relative to vehicle-treated control. To be noted: for viability at 10 µM: THP-1, 72 h, read-out: Activity. The class given is functional. In a few lines:
as §1

For series [9], the species on record is Homo sapiens. Nature of the series: Non-competitive inhibition of chymotryptic-like activity of human 20S proteasome using Suc-LLVY-AMC as substrate at 1.25 to 5 uM. Put shortly:
(§2)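 Kinetics: purified human 20S proteasome with vehicle or inhibitor at 1.25, 2.5 or 5 μM across varying Suc-LLVY-AMC concentrations. Velocity is followed by AMC fluorescence as in the activity assay. Vmax and Km come from Michaelis-Menten fits with a Lineweaver-Burk plot.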

Series [10] is filed under the species Homo sapiens. The series is described as follows: Non-competitive inhibition of chymotryptic-like activity of human 20S proteasome using Suc-LLVY-AMC as substrate. Put shortly:
as §2

As to `c1ccc(CN2C(c3ccccc3)=N[C@H](c3ccccc3)[C@H]2c2ccccc2)cc1`, the pIC50 in series [1] was 5.34; in [2], 5.85.

Consider `c1ccc(CN2CCN=C2c2ccccc2)cc1`, for which the negative logarithm of the IC50 (pIC50) in [1] and in series [2] was less than 5.00 throughout.

As for `CCOC(=O)[C@]1(c2ccccc2)N=C(c2ccccc2)N(Cc2ccccc2)[C@@H]1c1ccc([N+](=O)[O-])cc1`, the pIC50 in [2] was 5.17.

Regarding `CCOC(=O)[C@]1(c2ccccc2)N=C(c2ccccc2)N(Cc2ccc(F)cc2)[C@@H]1c1ccccc1`, the pIC50 in series [2] was 5.43.

Consider `CCOC(=O)[C@]1(c2ccccc2)N=C(c2ccc(OC)cc2)N(Cc2ccccc2)[C@@H]1c1ccc(NS(=O)(=O)C2CC2)cc1` (racemic), for which the negative logarithm of the IC50 (pIC50) in series [2] was 6.04.

`CCOC(=O)[C@]1(c2ccccc2)N=C(c2ccc(OC)cc2)N(Cc2ccccc2)[C@@H]1c1ccc(NS(=O)(=O)c2ccc(OC)cc2OC)cc1` (racemic): the negative-log IC50 (pIC50) in series [2] is 6.28.

`CCOC(=O)[C@]1(c2ccccc2)N=C(c2ccccc2)N(Cc2ccc(Br)cc2)[C@@H]1c1ccccc1` had a solubility in series [3] of less than 500 µg/mL. In [2], this compound showed a pIC50 of 5.72.

With `CCOC(=O)[C@]1(c2ccccc2)N=C(c2ccc(OC)cc2)N(Cc2ccccc2)[C@@H]1c1ccc(NC(=O)c2ccccc2)cc1` (racemic), the pIC50 in series [2] is 5.84.

`CC(C)C[C@H](NC(=O)[C@H](Cc1ccccc1)NC(=O)c1cnccn1)B(O)O` [BORTEZOMIB]: the viability at 0.5 µM with THP-1 [4] was 68%; in the series on THP-1 [5], less than 5%. Besides, in series [6], the negative logarithm of the IC50 (pIC50) is 8.30.

In [2], `CCOC(=O)[C@]1(c2ccccc2)N=C(c2ccccc2)N(Cc2ccccc2)[C@@H]1c1ccc(S(C)(=O)=O)cc1` (racemic) gave a pIC50 of less than 5.00.

In series [2], `CCOC(=O)[C@]1(c2ccccc2)N=C(c2ccccc2)N(Cc2ccc(OC)cc2)[C@@H]1c1ccccc1` gave a pIC50 of 5.56.

In [3], `CCOC(=O)[C@]1(c2ccccc2)N=C(c2ccccc2)N(Cc2ccc(Cl)cc2)[C@@H]1c1ccccc1` registered a solubility of less than 500 µg/mL. In addition, in [2], the negative-log IC50 (pIC50) was 5.69.

Take `NC(=O)[C@]1(c2ccccc2)N=C(c2ccccc2)N(Cc2ccccc2)[C@@H]1c1ccccc1`: the pIC50 in [1] was less than 4.70; in series [2], less than 5.00.

On to `CCOC(=O)[C@]1(c2ccccc2)N=C(c2ccc(OC)cc2)N(Cc2ccccc2)[C@@H]1c1ccc(NCc2cc(OC)c(OC)c(OC)c2)cc1` (racemic), for which the viability at 10 µM in the series with THP-1 [7] was 24%; in the series on THP-1 [8] it was 34%. In series [2], this compound had a pIC50 of 6.43.

For the compound `CCOC(=O)[C@]1(c2ccccc2)N=C(c2ccccc2)N(Cc2ccccc2)[C@@H]1c1ccc(N)cc1`, the pIC50 in series [2] was 5.45.

For `CCOC(=O)[C@]1(c2ccccc2)N=C(c2ccc(OC)cc2)N(Cc2ccccc2)[C@@H]1c1ccc(C(N)=O)cc1` (racemic), the pIC50 in series [2] was less than 5.00.

Turning to `CCOC(=O)[C@]1(c2ccccc2)N=C(c2ccccc2)N(Cc2ccccc2)[C@@H]1c1ccco1`, the pIC50 in series [2] was 5.21.

Turning to `O=C(OCCO)[C@]1(c2ccccc2)N=C(c2ccccc2)N(Cc2ccccc2)[C@@H]1c1ccccc1` (racemic), the figures for the pIC50 in [1] and in series [2] were 4.96 and 5.49, respectively.

In the case of `c1ccc(Cn2c(-c3ccccc3)nc(-c3ccccc3)c2-c2ccccc2)cc1`, the pIC50 in series [1] and in [2] was less than 5.00 each time.

Regarding `CCOC(=O)[C@]1(c2ccccc2)N=C(c2ccccc2)N[C@@H]1c1ccccc1`, the negative logarithm of the IC50 (pIC50) in series [2] is less than 5.00.

`CCOC(=O)[C@]1(c2ccccc2)N=C(c2ccc(OC)cc2)N(Cc2ccccc2)[C@@H]1c1ccc(NCc2ccc(O)cc2)cc1` (racemic): the viability at 10 µM turned out to be 23% with THP-1 [7] and 36% in the series with THP-1 [8]. Further, the negative logarithm of the IC50 (pIC50) in [2] was 6.27.

In series [2], `CCOC(=O)[C@]1(c2ccccc2)N=C(c2ccccc2)N(S(=O)(=O)c2ccc(C)cc2)[C@@H]1c1ccccc1` gave a negative logarithm of the IC50 (pIC50) of less than 5.00.

Take `CCOC(=O)[C@]1(c2ccccc2)N=C(c2ccc(OC)cc2)N(Cc2ccccc2)[C@@H]1c1ccc(NCc2ccccc2)cc1` (racemic): the viability at 10 µM in the series on THP-1 [7] was determined as 4%; with THP-1 [8], 19%. The inhibition result in the series listed under Homo sapiens [9] was “Active”.

`CCOC(=O)[C@]1(c2ccccc2)N=C(c2ccccc2)N(C(C)=O)[C@@H]1c1ccccc1` gave a pIC50 in series [2] of less than 5.00.

With `O=C(OCc1ccccc1)[C@]1(c2ccccc2)N=C(c2ccccc2)N(Cc2ccccc2)[C@@H]1c1ccccc1`, the values for the negative-log IC50 (pIC50) in series [1] and in [2] were 5.46 and 5.62, respectively.

Compound `CCOC(=O)[C@]1(c2ccccc2)N=C(c2ccccc2)N(Cc2ccccc2)[C@@H]1c1ccc(SC)cc1` (racemic) had a negative logarithm of the IC50 (pIC50) in series [2] of 5.56.

The compound `CCOC(=O)[C@]1(c2ccccc2)N=C(c2ccc(OC)cc2)N(Cc2ccccc2)[C@@H]1c1ccc(NS(=O)(=O)c2ccccc2)cc1` (racemic) showed a pIC50 in series [2] of 6.24.

Consider `CCOC(=O)[C@]1(c2ccccc2)N=C(c2ccc(OC)cc2)N(Cc2ccccc2)[C@@H]1c1ccc(NC(C)=O)cc1` (racemic), for which, in series [2], the pIC50 is 5.66.

`CCOC(=O)[C@]1(c2ccccc2)N=C(c2ccc(OC)cc2)N(Cc2ccccc2)[C@@H]1c1ccc(NS(=O)(=O)N(C)C)cc1` (racemic): the negative-log IC50 (pIC50) in [2] was 5.91.

Turning to `CCOC(=O)[C@]1(c2ccccc2)N=C(c2ccc(OC)cc2)N(Cc2ccccc2)[C@@H]1c1ccc(NCC2CCCCC2)cc1` (racemic), the viability at 10 µM in the series with THP-1 [7] amounted to 4%; in the series with THP-1 [8], 5%. In series [2], this compound gave a pIC50 of 6.89.

`CCOC(=O)[C@]1(c2ccccc2)N=C(c2ccc(OC)cc2)N(Cc2ccccc2)[C@@H]1c1ccccc1` (racemic) had a pIC50 in series [2] of 5.90.

Compound `CCOC(=O)[C@]1(c2ccccc2)N=C(c2ccc(OC)cc2)N(Cc2ccccc2)[C@@H]1c1ccc(NS(=O)(=O)Cc2ccccc2)cc1` gave a pIC50 in series [2] of 5.97.

Turning to `COC(=O)[C@]1(c2ccccc2)N=C(c2ccccc2)N(Cc2ccccc2)[C@@H]1c1ccccc1`, the pIC50 in [1] was 5.12; in series [2] it was 5.27.

In turn, `CCOC(=O)[C@]1(c2ccccc2)N=C(c2ccccc2)N(C(=O)c2ccccc2)[C@@H]1c1ccccc1` gave a pIC50 in series [2] of less than 5.00.

In series [2], `CCOC(=O)[C@]1(c2ccccc2)N=C(c2ccc(OC)cc2)N(Cc2ccccc2)[C@@H]1c1ccc(C#N)cc1` (racemic) showed a pIC50 of less than 5.00.

Turning to `CCOC(=O)[C@]1(c2ccccc2)N=C(c2ccccc2)N(Cc2ccccc2)[C@@H]1c1ccccc1`, in the series with THP-1 [8], the outcome was Active. Further, the solubility in series [3] stood at 1910 µg/mL (≈ 4150 µM). The values for the negative logarithm of the IC50 (pIC50) in [1] and in [2] were 5.60 and 5.59, respectively. For the same compound, the inhibition entry in the series filed under Homo sapiens [10] was “Active”.

For `CCOC(=O)[C@]1(c2ccccc2)N=C(c2ccccc2)N(Cc2ccco2)[C@@H]1c1ccccc1`, in series [2], the negative-log IC50 (pIC50) is 5.15.

`CCOC(=O)[C@]1(c2ccccc2)N=C(c2ccccc2)N(Cc2ccccc2)[C@@H]1c1ccc(NCc2ccccc2)cc1` (racemic) gave a negative-log IC50 (pIC50) in [2] of 6.33.

Compound `CCOC(=O)[C@]1(c2ccccc2)N=C(c2ccccc2)N(Cc2ccccc2)[C@@H]1c1ccc(NS(=O)(=O)c2ccccc2)cc1` (racemic) gave a negative logarithm of the IC50 (pIC50) in series [2] of 5.97.

Turning to `CCOC(=O)[C@]1(c2ccccc2)N=C(c2ccc(Br)cc2)N(Cc2ccccc2)[C@@H]1c1ccccc1` (racemic), the pIC50 in series [2] is 5.50.

`CCOC(=O)[C@]1(c2ccccc2)N=C(c2ccccc2)N(Cc2ccccc2)[C@@H]1c1ccncc1` gave a negative logarithm of the IC50 (pIC50) in series [2] of less than 5.00.

With `CCOC(=O)[C@]1(c2ccccc2)N=C(c2ccc(OC)cc2)N(Cc2ccccc2)[C@@H]1c1ccc(N)cc1` (racemic), the viability at 10 µM with THP-1 [7] was found to be 44%; with THP-1 [8] it was 98%. This compound gave a negative logarithm of the IC50 (pIC50) in series [2] of 5.71.

In the case of `CCOC(=O)[C@]1(c2ccccc2)N=C(c2ccccc2)N(Cc2ccccc2)[C@@H]1c1ccc(Cl)cc1`, in series [2], the pIC50 is 5.65.

As to `CCOC(=O)[C@]1(c2ccccc2)N=C(c2ccccc2)N(Cc2ccccc2)[C@@H]1c1ccc(C(F)(F)F)cc1`, in series [2], the pIC50 was 5.32.

As for `c1ccc(CN2C(c3ccccc3)=N[C@@H](c3ccccc3)[C@H]2c2ccccc2)cc1`, the pIC50 in series [1] and in series [2] was less than 5.00 each time.

Compound `CCOC(=O)[C@]1(c2ccccc2)N=C(c2ccc(OC)cc2)N(Cc2ccccc2)[C@@H]1c1ccc(NC(=N)N)cc1` (racemic) gave a negative logarithm of the IC50 (pIC50) in [2] of 6.20.

(Values after ChEMBL document CHEMBL2406988, “Inhibition of the human proteasome by imidazoline scaffolds” (J Med Chem, 2013).)
